Data as given in ChEMBL document CHEMBL6087468, “TKK130 is a 3-Hydroxy-Propanamidine (HPA) with Potent Antimalarial In Vivo Activity and a High Barrier to Resistance” (J Med Chem, 2025).
Activity calls are given as the source filed them. No cut-off for these calls is given here.

Tests used:
Plasmodium knowlesi = assay: Antiplasmodial activity against Plasmodium Knowlesi inhibition of parasite growth measured after 48 hrs incubation by Sybr-green assay; format: functional, organism-based
[1] = Cytotoxicity against human HeLa cells assessed as cell viability measured after 24 hrs by neutral red assay; format: toxicity, cell-based
[2] = Cytotoxicity against human HEK293 cells assessed as cell viability measured after 24 hrs by neutral red assay; format: toxicity, cell-based
Plasmodium falciparum [3] = assay: Antimalarial activity against multidrug-resistant Plasmodium falciparum Dd2 harboring pfcrt, pfmdr1, pfdhfr, pfdhps mutated loci assessed as inhibition of parasite growth incubated for 48 hrs by [3H]hypoxanthine incorporation assay; format: functional, organism-based
Plasmodium falciparum [4] = assay: Antimalarial activity against multidrug-resistant Plasmodium falciparum TM90C2b harboring pfcrt, pfmdr1, pfdhfr, pfdhps and pfcytb-Q0 mutated loci assessed as inhibition of parasite growth incubated for 48 hrs by [3H]hypoxanthine incorporation assay; format: functional, organism-based
Plasmodium falciparum [5] = assay: Antimalarial activity against multidrug-resistant Plasmodium falciparum RF12 (PH-1263-C) harboring pfcrt, pfmdr1, pfdhfr, pfdhps and pfK13 plasmepsin II mutated loci assessed as inhibition of parasite growth incubated for 48 hrs by [3H]hypoxanthine incorporation assay; format: functional, organism-based
[6] = Metabolic stability in human liver microsomes assessed as intrinsic clearance at 50 ug/ml measured up to 60 mins; format: ADME, Microsome; conditions: dose 50 µg/ml; for microsomal CLint at 50 ug/ml: liver microsomes, read-out: CLH
Procedure, shortened: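 Pooled human liver microsomes (150 donors) in 0.1 M potassium phosphate buffer pH 7.4, cosolvent method, analyte at 1 μM final; reactions stopped with ice-cold acetonitrile at 0, 15, 30, 45, 60 min; LC–MS/MS. Clint from ke (negative slope of ln peak-area ratio vs time) via t1/2 = ln2/ke; triplicate; no-cofactor negative control and blank run.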

Plasmodium berghei [7] = assay: In vivo antiplasmodial activity against Plasmodium berghei infected mouse model assessed as parasitemia suppression in blood at 30 mg/kg, po treated 4 times measured at 96 hrs post infection by fluorescence-activated cell sorting (FACS) analysis; format: functional
Plasmodium berghei [8] = assay: In vivo antiplasmodial activity against Plasmodium berghei infected mouse model assessed as mean survival time at 30 mg/kg, po treated 4 times measured at 96 hrs post infection by fluorescence-activated cell sorting (FACS) analysis (reference value: 4 days); format: functional
Plasmodium berghei [9] = assay: In vivo antiplasmodial activity against Plasmodium berghei infected mouse model assessed as curation rate at 30 mg/kg, po treated 4 times measured at 96 hrs post infection by fluorescence-activated cell sorting (FACS) analysis; format: functional
Hemozoin = assay: Inhibition of beta-hematin formation assessed as formation of bis-pyridyl heme complex incubated for 4 to 5 hrs by Nonidet-40 based plate reader assay
Plasmodium falciparum [10] = assay: Antimalarial activity against chloroquine-sensitive Plasmodium falciparum 3D7 infected in erythrocytes measured after 3 days by HRP2-ELISA analysis; format: functional, organism-based; conditions: 3D7, Erythrocyte, 72 h
Plasmodium falciparum [11] = assay: Antimalarial activity against chloroquine, sulfadoxine, and pyrimethamine-resistant Plasmodium falciparum Dd2 infected in erythrocytes measured after 3 days by HRP2-ELISA analysis; format: functional, organism-based; conditions: Dd2, Erythrocyte, 72 h
Plasmodium falciparum [12] = assay: Antimalarial activity against Plasmodium falciparum K1 infected in human erythrocytes assessed as inhibition of parasite growth measured after 48 hrs incubation by [3H]hypoxanthine incorporation assay; format: functional, organism-based; conditions: K1, Erythrocyte
Plasmodium falciparum [13] = assay: Antimalarial activity against Plasmodium falciparum NF54 infected in human erythrocytes assessed as inhibition of parasite growth measured after 48 hrs incubation by [3H]hypoxanthine incorporation assay; format: functional, organism-based; conditions: NF54, Erythrocyte
[14] = Cytotoxicity against human HepG2 cells assessed as cell viability measured after 24 hrs by neutral red assay; format: toxicity, cell-based
[15] = Selectivity index, ratio of IC50 for antimalarial activity against Plasmodium falciparum 3D7 to IC50 for cytotoxicity against human HepG2 cells; conditions: HepG2 cells and Plasmodium falciparum 3D7
Plasmodium falciparum [16] = assay: (§1) Antimalarial activity against chloroquine, sulfadoxine, and pyrimethamine-resistant Plasmodium falciparum Dd2 infected in erythrocyte assessed as reduction in number of viable parasites at 10 times IC50 concentration treated for 72 hrs followed by allowed to recover in drug-free medium for 28 days by HRP2-ELISA analysis; format: functional, organism-based
Plasmodium falciparum [17] = assay: as §1, with “24” for “72”; format: functional, organism-based
Plasmodium falciparum [18] = assay: as §1, with “120” for “72”; format: functional, organism-based
Plasmodium berghei [19] = assay: In vivo antiplasmodial activity against Plasmodium berghei infected mouse model assessed as parasitemia suppression in blood at 50 mg/kg, po treated 4 times measured at 96 hrs post infection by fluorescence-activated cell sorting (FACS) analysis; format: functional
Plasmodium berghei [20] = assay: In vivo antiplasmodial activity against Plasmodium berghei infected mouse model assessed as parasitemia suppression in blood at 10 mg/kg, po treated 4 times measured at 96 hrs post infection by fluorescence-activated cell sorting (FACS) analysis; format: functional
Plasmodium berghei [21] = assay: In vivo antiplasmodial activity against Plasmodium berghei infected mouse model assessed as parasitemia suppression in blood at 3 mg/kg, po treated 4 times measured at 96 hrs post infection by fluorescence-activated cell sorting (FACS) analysis; format: functional
Plasmodium berghei [22] = assay: In vivo antiplasmodial activity against Plasmodium berghei infected mouse model assessed as mean survival time at 50 mg/kg, po treated 4 times measured at 96 hrs post infection by fluorescence-activated cell sorting (FACS) analysis (reference value: 4 days); format: functional
Plasmodium berghei [23] = assay: In vivo antiplasmodial activity against Plasmodium berghei infected mouse model assessed as mean survival time at 10 mg/kg, po treated 4 times measured at 96 hrs post infection by fluorescence-activated cell sorting (FACS) analysis (reference value: 4 days); format: functional
Plasmodium berghei [24] = assay: In vivo antiplasmodial activity against Plasmodium berghei infected mouse model assessed as curation rate at 10 mg/kg, po treated 4 times measured at 96 hrs post infection by fluorescence-activated cell sorting (FACS) analysis; format: functional
[25] = Selectivity index, ratio of IC50 for antimalarial activity against Plasmodium falciparum 3D7 to IC50 for cytotoxicity against human HeLa cells; conditions: HeLa cells and Plasmodium falciparum 3D7
[26] = Selectivity index, ratio of IC50 for antimalarial activity against Plasmodium falciparum 3D7 to IC50 for cytotoxicity against human HEK293 cells; conditions: HEK293 cells and Plasmodium falciparum 3D7
[27] = Plasma protein binding in plasma (unknown origin) at 25 ng/ml measured after 24 hrs by standard equilibrium dialysis assay; format: ADME, cell-free; conditions: read-out: PPB (converted)
Procedure, shortened: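 Standard equilibrium dialysis (6 kDa regenerated cellulose membrane): donor plasma spiked at 25 ng/mL, acceptor 0.9% saline, 24 h at 37 °C. Acetonitrile precipitation of plasma, methanol added to acceptor; LC–MS/MS with calibration curves in each medium; fraction bound corrected for volume shift; triplicate; itraconazole reference.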

[28] = Plasma protein binding in plasma (unknown origin) at 25 ng/ml measured after 24 hrs by dilution method; format: ADME, cell-free
Procedure, shortened: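 Equilibrium dialysis with donor plasma diluted 1:10 or 1:20 in 0.9% saline, spiked at 25 ng/mL, against 0.9% saline acceptor for 24 h at 37 °C. Concentrations by LC–MS/MS against diluted-plasma calibration curves; unbound fraction (acceptor/donor) back-calculated to undiluted plasma; triplicate; itraconazole reference.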

Plasmodium falciparum [29] = assay: Induction of resistance development in Plasmodium falciparum Dd2 Pol delta at 2 x 10^7 initial inoculum per flask by single-step selection assay; format: functional, organism-based
Plasmodium falciparum [30] = assay: Induction of resistance development in Plasmodium falciparum Dd2 Pol delta at 2 x 10^7 initial inoculum per flask measured on day 16 by single-step selection assay; format: functional, organism-based
Plasmodium falciparum [31] = assay: Induction of resistance development in Plasmodium falciparum Dd2 Pol delta at 2 x 10^7 initial inoculum per flask measured by growth inhibition assay; format: functional, organism-based
Procedure, shortened: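 Recrudescent Dd2-Polδ parasites from DSM265 selection, compared with the parent line in the growth inhibition assay to measure the IC50 shift.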

With `CCN(CC)CCCC(C)Nc1ccnc2cc(Cl)ccc12` (stereo unspecified) [CHLOROQUINE] the IC50 (Plasmodium knowlesi) was 0.016 µM, the IC50 at 24 h [1] was greater than 1000 µM and the IC50 at 24 h [2] was greater than 1000 µM. For the same compound, the IC50 (Plasmodium falciparum [3]) was 0.015 µM, the IC50 (Plasmodium falciparum [4]) was 0.013 µM and the IC50 (Plasmodium falciparum [5]) was 0.004 µM. It also gave a microsomal CLint at 50 ug/ml [6] of less than 7 µL/min/mg, an Activity (Plasmodium berghei [7]) of 99.9% and an MSD (Plasmodium berghei [8]) of 21 days. It also gave an Activity (Plasmodium berghei [9]) of 0%.

Work on `C[C@@H]1CC[C@H]2[C@@H](C)C(=O)O[C@@H]3O[C@@]4(C)CC[C@@H]1[C@]32OO4` [ARTEMISININ] yielded an Activity (Plasmodium berghei [7]) of 99%, an MSD (Plasmodium berghei [8]) of 9 days and an Activity (Plasmodium berghei [9]) of 0%.

Work on `CCCCN(CCCC)CCC(O)c1cc2c(Cl)cc(Cl)cc2c2cc(C(F)(F)F)ccc12` (stereo unspecified) [HALOFANTRINE] yielded an IC50 (Hemozoin) of 13.4 µM and a microsomal CLint at 50 ug/ml [6] of 26.9 µL/min/mg.

For `CCCCN(CCCC)CC(O)c1cc(Cl)cc2c1-c1ccc(Cl)cc1/C2=C/c1ccc(Cl)cc1` (stereo unspecified) [LUMEFANTRINE], the IC50 (Plasmodium falciparum [10]) was 0.006 µM, the IC50 (Plasmodium falciparum [11]) was 0.002 µM and the IC50 (Plasmodium falciparum [12]) was 0.001 µM. For the same compound, the IC50 (Plasmodium falciparum [13]) was 0.005 µM, the IC50 at 24 h [14] was greater than 20 µM and the Activity (Plasmodium berghei [7]) was 99.8%. The MSD (Plasmodium berghei [8]) was greater than 30 days and the selectivity ratio [15] was greater than 20.

In the case of `CCc1nc(N)nc(N)c1-c1ccc(Cl)cc1`, the Activity (Plasmodium falciparum [16]) is reported as “Active; Compound Exhibited Slower Acting”.

`COc1ccc(/N=C(\N)CC(O)c2cc3c(F)cc(F)cc3c3cc(C(F)(F)F)ccc23)cc1` (stereo unspecified) showed an IC50 (Plasmodium falciparum [10]) of 0.005 µM, an IC50 (Plasmodium falciparum [11]) of 0.012 µM and an IC50 (Plasmodium falciparum [12]) of 0.006 µM. For the same compound, the IC50 (Plasmodium falciparum [13]) was 0.016 µM, the IC50 at 24 h [14] was 4.2 µM and the Activity (Plasmodium falciparum [17]) was “Active; Compound Exhibited Fast-Acting Than Dihydroartemisinin”. For the same compound, the Activity (Plasmodium falciparum [16]) was “Active”, the Activity (Plasmodium falciparum [18]) was “Active” and the IC50 (Hemozoin) was 8.4 µM. It also gave a CLint ([6]; microsomes, 1 h) of 13.6 µL/min/mg, an Activity (Plasmodium berghei [7]) of 99.9% and an Activity (Plasmodium berghei [19]) of 99.8%. It also gave an Activity (Plasmodium berghei [20]) of 99.9%, an Activity (Plasmodium berghei [21]) of 0% and an MSD (Plasmodium berghei [8]) of 28 days. It also gave an MSD (Plasmodium berghei [22]) of 27 days, an MSD (Plasmodium berghei [23]) of 17 days and an Activity (Plasmodium berghei [24]) of 0%. It also gave a selectivity ratio [25] of 9220, a selectivity ratio [15] of 860 and a selectivity ratio [26] of 7360.

In the case of `CCC(C)n1ncn(-c2ccc(N3CCN(c4ccc(OCC5COC(Cn6cncn6)(c6ccc(Cl)cc6Cl)O5)cc4)CC3)cc2)c1=O` (stereo unspecified) [ITRACONAZOLE], the fraction unbound at 24 h, 25 ng/ml [27] is reported as 0.016 and the fraction unbound at 24 h, 25 ng/ml [28] is reported as 0.004.

With `O=C1C(O)=C([C@H]2CC[C@H](c3ccc(Cl)cc3)CC2)C(=O)c2ccccc21` the Activity (Plasmodium falciparum [18]) was “Active; Compound Exhibited Slower Acting”.

In the case of `Cc1cc(Nc2ccc(S(F)(F)(F)(F)F)cc2)n2nc(C(C)(F)F)nc2n1` [DSM-265], the IC50 (Plasmodium falciparum [29]) is reported as 0.0102 µM, the Activity (Plasmodium falciparum [30]) is reported as “Not active; Recrudescence Of Parasite Observed” and the IC50 (Plasmodium falciparum [31]) is reported as 0.232 µM.
